Measured values as given in ChEMBL document CHEMBL3399974, “Discovery and SAR of novel series of imidazopyrimidinones and dihydroimidazopyrimidinones as positive allosteric modulators of the metabotropic glutamate receptor 5 (mGlu5)” (Bioorg Med Chem Lett, 2015).
Calls of active or inactive are those of the source. The rule behind the calls is not given here.

What was measured:
[1] = target: Metabotropic glutamate receptor 5 (Rattus norvegicus, UniProt P31424); assay: Positive allosteric modulation at rat mGluR5 expressed in HEK293 cells by calcium mobilization assay; assay type: functional, cell-based
How it was run: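 HEK293 cells stably expressing rat mGlu5 were run in a 'triple add' calcium mobilization assay that detects agonism, PAM and NAM activity together. Response amplitude was expressed as % of the maximal response to 100 µM glutamate. Values are the mean of three or more independent determinations.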

[2] = target: Metabotropic glutamate receptor 5 (Rattus norvegicus) (UniProt P31424); assay: Positive allosteric modulation at rat mGluR5 expressed in HEK293 cells assessed as amplitude of response at 30 uM by calcium mobilization assay relative to glutamate; assay type: functional, cell-based
How it was run: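 HEK293 cells stably expressing rat mGlu5 were used in a calcium mobilization assay. Test compound was given at 30 µM, and response amplitude is expressed as percent of the maximal response to 100 µM glutamate. Values are the average of three or more independent determinations.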

[3] = test system: Rattus norvegicus; assay: Antipsychotic activity in rat assessed as reversal of amphetamine-induced hyperlocomotion at 3 mg/kg, po; assay type: functional, organism-based; design: dose 3 mg/kg
How it was run: (§1)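 Rats dosed orally; reversal of amphetamine-induced hyperlocomotion scored as % reversal of amphetamine effect, across an oral dose range up to 100 mg/kg; terminal unbound brain concentrations calculated at the doses tested.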

[4] = target: Metabotropic glutamate receptor 1 (Homo sapiens, UniProt Q13255); assay: Positive allosteric modulation at mGluR1 (unknown origin)
[5] = target: Metabotropic glutamate receptor 5 (Homo sapiens) (UniProt P41594); assay: Agonist activity at mGluR5 (unknown origin) at 30 uM
[6] = target: Cytochrome P450 2D6 (Homo sapiens, UniProt P10635); assay: Inhibition of human CYP2D6; assay type: ADME
How it was run: (§2)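 Cocktail assay in human liver microsomes using known probe substrates for the major CYP isoforms (2C9, 2D6, 3A4, 1A2). IC50 was determined for each isoform.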

[7] = Plasma protein binding in rat; assay type: ADME, cell-free
[8] = Drug metabolism in human liver microsomes assessed as compound metabolized at 1 uM after 15 mins; assay type: ADME; conditions: read-out: Drug metabolism
How it was run: (§3)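 Test compound at 1 µM was incubated for 15 min with liver microsomes (human for HLM, rat for RLM). Read-out was % of compound metabolized.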

[9] = Fraction unbound in rat brain at 1 mg/kg, iv and 10 mg/kg, po; assay type: ADME, organism-based
[10] = target: Metabotropic glutamate receptor 2 (Homo sapiens, UniProt Q14416); assay: Positive allosteric modulation at mGluR2 (unknown origin)
[11] = test system: Rattus norvegicus; assay: Antipsychotic activity in rat assessed as reversal of amphetamine-induced hyperlocomotion at 56.6 mg/kg, po; assay type: functional
How it was run: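 Rats were dosed orally and scored for reversal of amphetamine-induced hyperlocomotion, a model of antipsychotic activity. Doses tested went up to 100 mg/kg. Terminal unbound brain concentrations were calculated at the tested doses.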

[12] = target: Metabotropic glutamate receptor 4 (Homo sapiens, UniProt Q14833); assay: Positive allosteric modulation at mGluR4 (unknown origin)
[13] = test system: Rattus norvegicus; assay: Antipsychotic activity in po dosed rat assessed as reversal of amphetamine-induced hyperlocomotion; assay type: functional, organism-based; how it was run: as §1
[14] = target: Metabotropic glutamate receptor 8 (Homo sapiens, UniProt O00222); assay: Positive allosteric modulation at mGluR8 (unknown origin)
[15] = Ratio of AUC in brain to plasma of rat at 1 mg/kg, iv and 10 mg/kg, po; assay type: ADME, organism-based
[16] = Drug metabolism in rat liver microsomes assessed as compound metabolized at 1 uM after 15 mins; assay type: ADME; conditions: read-out: Drug metabolism; how it was run: as §3
[17] = target: T1, Cytochrome P450 1A2 (Homo sapiens, UniProt P05177); assay: Inhibition of human CYP1A2; assay type: ADME
T1 sequence (P05177 whole entry): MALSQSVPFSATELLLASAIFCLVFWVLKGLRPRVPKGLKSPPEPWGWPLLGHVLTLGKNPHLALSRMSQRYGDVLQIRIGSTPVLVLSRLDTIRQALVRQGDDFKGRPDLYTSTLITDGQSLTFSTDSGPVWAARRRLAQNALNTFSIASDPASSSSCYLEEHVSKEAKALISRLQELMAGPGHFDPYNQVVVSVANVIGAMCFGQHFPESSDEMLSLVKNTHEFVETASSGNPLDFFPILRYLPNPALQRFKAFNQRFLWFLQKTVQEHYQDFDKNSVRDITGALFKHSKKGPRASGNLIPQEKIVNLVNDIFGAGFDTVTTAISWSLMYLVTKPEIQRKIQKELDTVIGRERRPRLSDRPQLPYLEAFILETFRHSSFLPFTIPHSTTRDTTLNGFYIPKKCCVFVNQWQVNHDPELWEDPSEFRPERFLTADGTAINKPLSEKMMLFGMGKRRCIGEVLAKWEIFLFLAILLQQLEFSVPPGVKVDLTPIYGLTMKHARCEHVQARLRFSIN
How it was run: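 Cocktail assay in human liver microsomes with known probe substrates for CYP 2C9, 2D6, 3A4 and 1A2; IC50 determined.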

[18] = test system: Rattus norvegicus; assay: Antipsychotic activity in rat assessed as reversal of amphetamine-induced hyperlocomotion at 100 mg/kg, po; assay type: functional; how it was run: as §1
[19] = test system: Canis familiaris; assay: Toxicity in dog assessed as dizziness at 0.5 mg/ml, iv; assay type: organism-based, Canis lupus familiaris; conditions: in vivo
[20] = Cmax in rat brain at 1 mg/kg, iv and 10 mg/kg, po; assay type: ADME, organism-based
[21] = target: Metabotropic glutamate receptor 6 (Homo sapiens, UniProt O15303); assay: Positive allosteric modulation at mGluR6 (unknown origin)
[22] = test system: Rattus norvegicus; assay: Toxicity in rat assessed as pro-convulsive behavior up to 120 mg/kg, po by modified Irwin neurological test battery method; assay type: organism-based; design: dose 120 mg/kg, route oral; conditions: in vivo
[23] = target: Cytochrome P450 2C9 (Homo sapiens, UniProt P11712); assay: Inhibition of human CYP2C9; assay type: ADME; how it was run: as §2
[24] = test system: Plasma; assay: AUC in rat plasma at 1 mg/kg, iv and 10 mg/kg, po; assay type: ADME, organism-based; conditions: in vivo
[25] = target: Metabotropic glutamate receptor 7 (Homo sapiens, UniProt Q14831); assay: Positive allosteric modulation at mGluR7 (unknown origin)
[26] = Plasma protein binding in human; assay type: ADME, cell-free
[27] = test system: Rattus norvegicus; assay: Volume of distribution at steady state in rat at 1 mg/kg, iv and 10 mg/kg, po; assay type: ADME, organism-based; conditions: in vivo
How it was run: (§4)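 Rat PK: compound formulated at 1 mg/mL in 20% HP-β-CD and given at 1 mg/kg IV and 10 mg/kg PO.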

[28] = Terminal half-life in rat at 1 mg/kg, iv and 10 mg/kg, po; assay type: ADME, organism-based; conditions: in vivo, read-out: beta t1/2 (converted); how it was run: as §4
[29] = target: Cytochrome P450 3A4 (Homo sapiens, UniProt P08684); assay: Inhibition of human CYP3A4; assay type: ADME; how it was run: as §2
[30] = target: Metabotropic glutamate receptor 3 (Homo sapiens, UniProt Q14832); assay: Negative allosteric modulation at mGluR3 (unknown origin)

Sequence of Metabotropic glutamate receptor 5 (Rattus norvegicus) (P31424 21-1203 limits assumed): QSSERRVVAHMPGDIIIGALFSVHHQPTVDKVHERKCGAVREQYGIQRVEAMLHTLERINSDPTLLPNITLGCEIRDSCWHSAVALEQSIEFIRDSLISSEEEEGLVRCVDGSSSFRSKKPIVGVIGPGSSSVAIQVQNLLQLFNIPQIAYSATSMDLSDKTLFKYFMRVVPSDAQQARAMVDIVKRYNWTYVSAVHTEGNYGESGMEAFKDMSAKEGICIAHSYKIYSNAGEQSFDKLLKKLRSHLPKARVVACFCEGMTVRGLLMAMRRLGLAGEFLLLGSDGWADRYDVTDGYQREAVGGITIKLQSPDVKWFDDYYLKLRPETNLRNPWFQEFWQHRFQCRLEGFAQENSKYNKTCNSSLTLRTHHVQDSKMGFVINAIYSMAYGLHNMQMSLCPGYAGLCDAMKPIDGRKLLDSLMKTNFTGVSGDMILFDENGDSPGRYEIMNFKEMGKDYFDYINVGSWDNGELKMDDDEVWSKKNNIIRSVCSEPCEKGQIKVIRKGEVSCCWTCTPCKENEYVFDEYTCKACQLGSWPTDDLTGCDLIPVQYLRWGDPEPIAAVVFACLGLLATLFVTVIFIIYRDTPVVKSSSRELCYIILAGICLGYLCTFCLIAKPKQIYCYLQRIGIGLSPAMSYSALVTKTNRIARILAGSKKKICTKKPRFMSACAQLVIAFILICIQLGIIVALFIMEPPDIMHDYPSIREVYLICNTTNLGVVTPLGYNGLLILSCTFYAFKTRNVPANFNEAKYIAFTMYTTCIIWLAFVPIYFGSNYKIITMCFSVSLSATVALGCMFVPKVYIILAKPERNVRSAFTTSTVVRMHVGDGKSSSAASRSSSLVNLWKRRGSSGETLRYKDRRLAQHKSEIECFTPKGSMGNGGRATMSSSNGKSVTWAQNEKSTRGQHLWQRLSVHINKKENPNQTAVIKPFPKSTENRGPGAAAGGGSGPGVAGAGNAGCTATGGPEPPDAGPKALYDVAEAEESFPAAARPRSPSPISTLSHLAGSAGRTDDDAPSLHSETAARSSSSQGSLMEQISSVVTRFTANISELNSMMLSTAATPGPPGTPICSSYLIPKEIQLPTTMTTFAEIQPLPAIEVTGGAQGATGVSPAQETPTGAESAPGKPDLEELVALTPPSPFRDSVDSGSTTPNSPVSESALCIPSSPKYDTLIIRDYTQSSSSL
Sequence of Metabotropic glutamate receptor 5 (P31424 whole entry): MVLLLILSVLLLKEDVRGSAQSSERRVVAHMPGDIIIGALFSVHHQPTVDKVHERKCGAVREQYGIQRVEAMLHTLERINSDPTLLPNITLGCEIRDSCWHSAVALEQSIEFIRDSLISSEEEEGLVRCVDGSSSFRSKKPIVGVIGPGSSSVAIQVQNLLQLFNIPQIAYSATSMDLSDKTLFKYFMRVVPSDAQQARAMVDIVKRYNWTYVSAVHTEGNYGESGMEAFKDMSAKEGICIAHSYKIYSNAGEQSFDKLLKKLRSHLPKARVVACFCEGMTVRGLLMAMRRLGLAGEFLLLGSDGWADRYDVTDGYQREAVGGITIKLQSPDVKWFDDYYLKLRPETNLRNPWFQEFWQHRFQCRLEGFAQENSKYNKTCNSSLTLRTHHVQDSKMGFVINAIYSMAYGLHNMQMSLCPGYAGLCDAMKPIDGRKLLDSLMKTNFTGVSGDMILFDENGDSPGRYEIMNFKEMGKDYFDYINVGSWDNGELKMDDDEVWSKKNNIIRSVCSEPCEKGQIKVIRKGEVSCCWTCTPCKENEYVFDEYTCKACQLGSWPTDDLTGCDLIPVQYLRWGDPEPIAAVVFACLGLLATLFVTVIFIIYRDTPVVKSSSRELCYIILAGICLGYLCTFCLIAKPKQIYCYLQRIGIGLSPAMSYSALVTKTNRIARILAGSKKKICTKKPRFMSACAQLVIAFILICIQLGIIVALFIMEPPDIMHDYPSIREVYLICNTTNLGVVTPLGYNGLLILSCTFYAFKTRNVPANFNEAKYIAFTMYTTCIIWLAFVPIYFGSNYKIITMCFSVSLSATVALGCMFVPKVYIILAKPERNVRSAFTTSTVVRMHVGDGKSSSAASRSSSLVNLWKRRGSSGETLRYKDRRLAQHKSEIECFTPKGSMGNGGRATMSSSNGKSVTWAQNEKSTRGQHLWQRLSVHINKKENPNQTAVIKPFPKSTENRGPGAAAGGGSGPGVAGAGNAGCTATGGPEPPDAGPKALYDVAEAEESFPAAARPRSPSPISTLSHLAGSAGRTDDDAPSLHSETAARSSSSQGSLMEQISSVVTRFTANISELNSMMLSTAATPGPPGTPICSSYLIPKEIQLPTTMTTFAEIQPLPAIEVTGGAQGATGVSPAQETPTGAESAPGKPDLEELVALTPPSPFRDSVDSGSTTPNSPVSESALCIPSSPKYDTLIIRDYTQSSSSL
Sequence of Metabotropic glutamate receptor 8 (O00222 whole entry): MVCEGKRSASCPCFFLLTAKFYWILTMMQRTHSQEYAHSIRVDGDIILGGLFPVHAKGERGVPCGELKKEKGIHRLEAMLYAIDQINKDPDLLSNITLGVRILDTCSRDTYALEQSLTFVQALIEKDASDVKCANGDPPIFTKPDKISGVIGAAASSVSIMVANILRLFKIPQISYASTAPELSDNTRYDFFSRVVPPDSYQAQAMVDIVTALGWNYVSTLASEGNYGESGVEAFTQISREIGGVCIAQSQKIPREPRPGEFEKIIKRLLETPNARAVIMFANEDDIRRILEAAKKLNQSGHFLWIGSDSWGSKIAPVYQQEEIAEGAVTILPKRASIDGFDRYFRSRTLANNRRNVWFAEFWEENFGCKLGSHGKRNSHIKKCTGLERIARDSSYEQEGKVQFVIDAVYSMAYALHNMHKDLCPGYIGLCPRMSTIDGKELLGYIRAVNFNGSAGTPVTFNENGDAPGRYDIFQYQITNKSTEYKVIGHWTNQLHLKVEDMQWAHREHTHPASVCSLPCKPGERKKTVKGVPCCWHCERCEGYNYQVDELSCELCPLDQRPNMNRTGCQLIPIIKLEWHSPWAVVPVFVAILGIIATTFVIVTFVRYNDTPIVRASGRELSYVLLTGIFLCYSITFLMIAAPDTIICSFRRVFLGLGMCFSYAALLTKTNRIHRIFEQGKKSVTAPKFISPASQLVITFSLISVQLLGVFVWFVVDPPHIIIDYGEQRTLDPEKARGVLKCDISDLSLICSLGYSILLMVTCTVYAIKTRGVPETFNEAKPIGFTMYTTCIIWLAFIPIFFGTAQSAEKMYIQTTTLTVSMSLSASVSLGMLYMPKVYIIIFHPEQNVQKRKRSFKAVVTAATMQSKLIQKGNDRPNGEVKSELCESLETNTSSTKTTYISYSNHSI
Sequence of Metabotropic glutamate receptor 6 (O15303 whole entry): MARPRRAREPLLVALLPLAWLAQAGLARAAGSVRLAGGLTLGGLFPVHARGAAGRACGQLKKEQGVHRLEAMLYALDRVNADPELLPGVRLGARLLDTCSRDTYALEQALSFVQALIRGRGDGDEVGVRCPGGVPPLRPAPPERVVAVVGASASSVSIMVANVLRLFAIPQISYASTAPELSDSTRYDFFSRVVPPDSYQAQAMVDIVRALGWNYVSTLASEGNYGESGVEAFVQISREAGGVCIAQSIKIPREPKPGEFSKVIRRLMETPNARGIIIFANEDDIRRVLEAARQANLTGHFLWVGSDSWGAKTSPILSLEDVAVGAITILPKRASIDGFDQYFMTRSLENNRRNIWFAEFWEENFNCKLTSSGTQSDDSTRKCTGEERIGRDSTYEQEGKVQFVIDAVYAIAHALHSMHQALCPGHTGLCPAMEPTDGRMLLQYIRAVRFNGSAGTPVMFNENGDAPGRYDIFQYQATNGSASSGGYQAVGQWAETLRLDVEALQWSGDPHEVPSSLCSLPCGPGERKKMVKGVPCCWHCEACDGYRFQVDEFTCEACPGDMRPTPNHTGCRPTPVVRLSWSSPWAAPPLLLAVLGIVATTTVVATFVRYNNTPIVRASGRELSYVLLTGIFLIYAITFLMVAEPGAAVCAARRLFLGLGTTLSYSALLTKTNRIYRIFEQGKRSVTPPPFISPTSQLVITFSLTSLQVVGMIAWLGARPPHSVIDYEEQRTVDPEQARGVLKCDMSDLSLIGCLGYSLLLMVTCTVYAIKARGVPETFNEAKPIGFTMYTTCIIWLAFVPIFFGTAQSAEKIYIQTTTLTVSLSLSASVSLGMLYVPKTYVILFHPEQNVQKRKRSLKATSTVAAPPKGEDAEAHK
Sequence of Metabotropic glutamate receptor 2 (Q14416 whole entry): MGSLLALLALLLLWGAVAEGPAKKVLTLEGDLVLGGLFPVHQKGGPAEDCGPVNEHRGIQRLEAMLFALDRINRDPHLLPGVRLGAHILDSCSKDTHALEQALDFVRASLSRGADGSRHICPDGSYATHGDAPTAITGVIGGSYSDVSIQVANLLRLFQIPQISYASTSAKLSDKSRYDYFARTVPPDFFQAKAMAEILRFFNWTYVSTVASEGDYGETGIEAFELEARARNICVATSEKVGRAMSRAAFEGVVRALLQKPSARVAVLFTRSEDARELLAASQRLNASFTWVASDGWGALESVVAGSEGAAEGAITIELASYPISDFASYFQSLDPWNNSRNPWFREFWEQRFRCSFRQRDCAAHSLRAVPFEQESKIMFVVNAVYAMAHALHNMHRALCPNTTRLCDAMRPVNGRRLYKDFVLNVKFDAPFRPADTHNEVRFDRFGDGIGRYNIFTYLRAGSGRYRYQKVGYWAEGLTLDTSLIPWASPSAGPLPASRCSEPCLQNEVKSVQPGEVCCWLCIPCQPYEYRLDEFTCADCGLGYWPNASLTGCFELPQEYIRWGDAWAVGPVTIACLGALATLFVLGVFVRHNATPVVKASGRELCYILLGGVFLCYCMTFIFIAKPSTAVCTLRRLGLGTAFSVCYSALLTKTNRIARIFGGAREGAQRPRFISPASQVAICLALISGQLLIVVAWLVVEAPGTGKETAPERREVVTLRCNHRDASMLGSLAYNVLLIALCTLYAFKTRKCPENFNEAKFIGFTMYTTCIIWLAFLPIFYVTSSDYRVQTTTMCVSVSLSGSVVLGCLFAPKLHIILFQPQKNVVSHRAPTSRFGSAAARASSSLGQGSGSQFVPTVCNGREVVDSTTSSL

O=c1n(-c2ccc(F)cc2)ccc2nc(COc3cccnc3)cn12
EC50 [1]: > 10000 nM
Emax [2]: 65%

O=c1n(CC2CC2)ccc2nc(COc3ccccc3)cn12
EC50 [1]: 1120 nM
Emax [2]: 47%

O=C1N(c2ccc(F)cc2)CCc2nc(COc3ccccc3)cn21
Activity [3]: Active
EC50 [4]: > 10000 nM
Activity [5]: inactive
IC50 [6]: > 20000 nM
PPB [7]: 88.1%
EC50 [1]: 86 nM
metabolised at 0.25 h, 1 µM [8]: 18%
fraction unbound [9]: 0.062
EC50 [10]: > 10000 nM
Activity [11]: 50%
Emax [2]: 70%
EC50 [12]: > 10000 nM
Activity [13]: Dose-dependent effect
EC50 [14]: > 10000 nM
Kp [15]: 1.8
metabolised at 0.25 h, 1 µM [16]: 19%
IC50 [17]: > 20000 nM
Activity [18]: 50%
Activity [19]: Toxic
Cmax [20]: 6.05 µM
EC50 [21]: > 10000 nM
Activity [22]: Toxic
IC50 [23]: > 20000 nM
AUC [24]: 7.2 µM·h
EC50 [25]: > 10000 nM
PPB [26]: 90.3%
Vdss [27]: 1.4 L/kg
half-life [28]: 55.8 min
IC50 [29]: > 20000 nM
IC50 [30]: 290 nM

Cc1cc2nc(COc3ccccc3)cn2c(=O)n1-c1ccc(F)cc1
EC50 [1]: 2070 nM
Emax [2]: 60%

Cc1cccc(OCc2cn3c(n2)CCN(c2ccc(F)cc2)C3=O)c1
EC50 [1]: 285 nM
Emax [2]: 47%

O=C1N(c2ccc(F)cc2)CCc2nc(COc3ccc(F)cc3)cn21
EC50 [1]: 197 nM
metabolised at 0.25 h, 1 µM [8]: 3%
Emax [2]: 88%
metabolised at 0.25 h, 1 µM [16]: 11%

O=C1N(c2ccc(F)cc2)CCc2nc(COc3cccc(F)c3)cn21
EC50 [1]: 69 nM
metabolised at 0.25 h, 1 µM [8]: 0%
Emax [2]: 72%
metabolised at 0.25 h, 1 µM [16]: 29%

Cc1cc(-n2ccc3nc(COc4ccccc4)cn3c2=O)ncc1F
EC50 [1]: 435 nM
metabolised at 0.25 h, 1 µM [8]: 17%
Emax [2]: 77%
metabolised at 0.25 h, 1 µM [16]: 49%

Cc1cccc(OCc2cn3c(=O)n(-c4ccc(F)cc4)ccc3n2)c1
EC50 [1]: 344 nM
Emax [2]: 30%

Cc1ccnc(-n2ccc3nc(COc4ccccc4)cn3c2=O)c1
EC50 [1]: 5100 nM
Emax [2]: 64%

O=c1n(-c2ccc(F)cc2)ccc2nc(COc3ccccn3)cn12
EC50 [1]: 3170 nM
Emax [2]: 88%

O=C1N(c2ccc(F)cn2)CCc2nc(COc3ccccc3)cn21
EC50 [1]: 359 nM
metabolised at 0.25 h, 1 µM [8]: 1%
Emax [2]: 66%
metabolised at 0.25 h, 1 µM [16]: 14%

O=c1n(-c2cccc(F)c2)ccc2nc(COc3ccccc3)cn12
EC50 [1]: 514 nM
metabolised at 0.25 h, 1 µM [8]: 47%
Emax [2]: 69%
metabolised at 0.25 h, 1 µM [16]: 71%

O=c1[nH]ccc2nc(COc3ccccc3)cn12
EC50 [1]: > 30000 nM
Emax [2]: 19%

Cc1ccc(N2CCc3nc(COc4ccccc4)cn3C2=O)nc1
EC50 [1]: 485 nM
metabolised at 0.25 h, 1 µM [8]: 35%
Emax [2]: 74%
metabolised at 0.25 h, 1 µM [16]: 98%

O=c1n(-c2ccc(F)cc2)ccc2nc(COc3ccccc3)cn12
EC50 [4]: > 10000 nM
PPB [7]: 93.1%
EC50 [1]: 310 nM
metabolised at 0.25 h, 1 µM [8]: 14%
EC50 [10]: > 10000 nM
Emax [2]: 83%
EC50 [12]: > 10000 nM
EC50 [14]: > 10000 nM
metabolised at 0.25 h, 1 µM [16]: 27%
EC50 [21]: > 10000 nM
EC50 [25]: > 10000 nM
PPB [26]: 96.4%
IC50 [30]: 630 nM

Cc1cc(N2CCc3nc(COc4ccccc4)cn3C2=O)ccc1F
EC50 [1]: 130 nM
metabolised at 0.25 h, 1 µM [8]: 10%
Emax [2]: 91%
metabolised at 0.25 h, 1 µM [16]: 37%
